Laboratory results as given in ChEMBL document CHEMBL4513216, “Probing the Open Global Health Chemical Diversity Library for Multistage-Active Starting Points for Next-Generation Antimalarials” (ACS Infect Dis, 2020).

Assay: Toxicity liver stage against HepG2, at 10uM
Assay type: cell-based
Design: test concentration 10 uM, cell line HepG2-A16-CD81EGFP
Details: human, HepG2-A16-CD81EGFP cells; read-out: INHIBITION
Method in brief: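 Uninfected HepG2-A16-CD81EGFP cells, 3 × 10^3 per well, 1536-well, plated on prespotted compound at 10 μM final, parasite-free screening media added to match infected plates; puromycin 10 μM positive, DMSO 0.5% negative; run in parallel with 48 h PbLuc assay at 37 °C, 5% CO2; viability by CellTiter-Glo luminescence, normalized to controls.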

COc1ccc2nc(C[C@@H]3C[C@@H](C(C)C)[C@H](CN(C)C)C=C3C)[nH]c2n1
cytotoxicity at 10 µM: 5.09%

CC(=O)N1CCC(=O)N(C2CCCC2)Cc2ccccc21
cytotoxicity at 10 µM: -6.09%

Cc1occc(=O)c1OCc1noc(C(=O)NC(C)C)n1
cytotoxicity at 10 µM: 4.6%

CC1(C)OCC2(CO1)CN(C(=O)c1ccccc1Cl)C2
cytotoxicity at 10 µM: -4.21%

O=S(=O)(c1ccccc1F)N1CCC(Oc2cccnn2)CC1
cytotoxicity at 10 µM: 0.388%

Cc1ccnc(OC[C@]23COC[C@H]2CN(C(=O)c2ccnn2C)C3)n1
cytotoxicity at 10 µM: 3.16%

c1cncc(OCC2CN(Cc3ccco3)Cc3nccn3C2)c1 (stereo not given)
cytotoxicity at 10 µM: -20.4%

Cn1cc(S(=O)(=O)N2CCN(S(=O)(=O)c3ccc(Br)s3)CC2)cn1
cytotoxicity at 10 µM: 11.8%

CCn1nc(C)c2nc(C)nc(N(C)Cc3ccco3)c21
cytotoxicity at 10 µM: 4.23%

O=C(COCc1nc(-c2ccncc2)no1)N1CCCCCC1
cytotoxicity at 10 µM: -8.83%

Cc1nn(C)cc1CN1CCCC(n2c(=O)oc3ccccc32)C1 (stereo not given)
cytotoxicity at 10 µM: 3.33%

Cc1cc(C)nc(C2CCCN2S(=O)(=O)N2CCOCC2)n1 (stereo not given)
cytotoxicity at 10 µM: 0.55%

N#Cc1ccc(CN2CCCC3(Cc4ccccc4CNC3=O)C2)cc1 (stereo not given)
cytotoxicity at 10 µM: 11.8%

CN1CCN(C)c2cc(NC(=O)c3cc[nH]n3)ccc2C1
cytotoxicity at 10 µM: -10.9%

Cn1c(CO)cnc1SC(C(=O)NC1CC1)c1ccccc1 (stereo not given)
cytotoxicity at 10 µM: -56%

CN(C)c1cccc(C(=O)N2CCCc3cc(OC(F)(F)F)ccc32)c1
cytotoxicity at 10 µM: -44.4%

CC1Oc2c(cccc2C(=O)N2CCN(CC(C)(C)O)CC2)NC1=O (stereo not given)
cytotoxicity at 10 µM: -8.9%

CCOc1cncc(NCCc2nnc3ccccn23)n1
cytotoxicity at 10 µM: 9.84%

Cc1nnc2ccc(N3CCN(Cc4nccn4C)CC3)nn12
cytotoxicity at 10 µM: 13.3%

COC(=O)CCN(CC1CCCO1)C(=O)Cc1ccc(OC)c(OC)c1 (stereo not given)
cytotoxicity at 10 µM: 4.08%

N#CCCCOc1cccc(CN2CCCC2c2ccc[nH]2)c1 (stereo not given)
cytotoxicity at 10 µM: -14.5%

CC(NC1(CNC(=O)NC2CC2)CCOCC1)c1ccccc1 (stereo not given)
cytotoxicity at 10 µM: 10.2%

Cn1cnnc1C1CCN(C(=O)CCCOCc2ccccc2)CC1
cytotoxicity at 10 µM: -7.06%

CCCC(NC(=O)c1ccc(C)cc1C)c1nnn[nH]1 (stereo not given)
cytotoxicity at 10 µM: -3.82%

Cc1nc(C2CCCN(C(=O)c3sc(C)nc3C)C2)no1 (stereo not given)
cytotoxicity at 10 µM: -1.96%

Cc1n[nH]c(C2CN(CC(=O)NCCc3ccccc3C)CCO2)n1 (stereo not given)
cytotoxicity at 10 µM: -3.94%

Cc1[nH]c(=O)sc1S(=O)(=O)N1CCCC1C(=O)NC1CC1 (stereo not given)
cytotoxicity at 10 µM: 5.36%

Cn1cc(S(=O)(=O)NC(CO)Cc2c[nH]c3ccccc23)cn1 (stereo not given)
cytotoxicity at 10 µM: -7.37%

CC(c1nc(C2CC2)no1)N(C)Cc1ccc(Cl)cc1 (stereo not given)
cytotoxicity at 10 µM: 3.74%

Fc1ccc(Br)c(NCc2nnsc2Cl)c1
cytotoxicity at 10 µM: 14.3%

OC(CNC1CCOCC1)c1ccc(Cl)c(F)c1 (stereo not given)
cytotoxicity at 10 µM: -1.12%

CC(C)c1nnc2n1CCN(C(=O)c1cnc(C3CC3)s1)C2
cytotoxicity at 10 µM: 4.87%

Nc1ccnn1C1CCN(Cc2ccccc2)C1 (stereo not given)
cytotoxicity at 10 µM: 6.36%

CN(Cc1cncs1)C1CCN(C(=O)OC(C)(C)C)CC1
cytotoxicity at 10 µM: 5.94%

COCC(NC(=O)c1ccc(O)nc1)c1ccc(C)o1 (stereo not given)
cytotoxicity at 10 µM: 4.96%

CN(CCOCC1CC1)C(=O)Cn1cccc(C(F)(F)F)c1=O
cytotoxicity at 10 µM: -6.96%

CC(=O)OCC1CCCCN1C(=O)c1ccc(Cn2ccnc2)o1 (stereo not given)
cytotoxicity at 10 µM: -54.5%

Cc1ccc(C)c(CS(=O)(=O)CC(=O)N(C)Cc2cccc(F)c2)c1
cytotoxicity at 10 µM: 4.42%

CC(C(=O)NC1CC1)S(=O)(=O)Cc1csc(-c2cccs2)n1 (stereo not given)
cytotoxicity at 10 µM: 9.02%

COc1cc(C)c(CNC(C)c2csc(C3CC3)n2)cc1OC (stereo not given)
cytotoxicity at 10 µM: -2.21%

O=C1OCCC1N1CCN(c2ccc(O)cc2)CC1 (stereo not given)
cytotoxicity at 10 µM: -1.29%

O=C(CN1CCCC(O)C1)NC(=O)NCc1cccs1 (stereo not given)
cytotoxicity at 10 µM: 0.795%

COCCN1C(=O)CC[C@@H]2[C@H]1CCN2S(=O)(=O)c1cccs1
cytotoxicity at 10 µM: -87.2%

N#Cc1ccc(C(=O)N2CCc3c(COCC4CC4)cncc3C2)cc1
cytotoxicity at 10 µM: -98.8%

Cc1cccc(CN2CCC3(CC2)COC(COCC2CC2)C3)n1 (stereo not given)
cytotoxicity at 10 µM: -108%

Cc1nc(-c2nc(C(=O)NC3CC3)c3ccccn23)cn1C(C)C
cytotoxicity at 10 µM: -103%

Cc1cc(C(F)(F)F)nc(CNc2cc(C)nc3cc(C)nn23)n1
cytotoxicity at 10 µM: 9.29%

Cc1cc(C(F)(F)F)nc(CCNc2nc(C)nc3sccc23)n1
cytotoxicity at 10 µM: 9.46%

COCCN(Cc1ccc(C)cc1)Cc1nccn1C
cytotoxicity at 10 µM: -63.3%

COc1cccc2c1OCC(C(=O)NCCc1nnc(N)s1)C2 (stereo not given)
cytotoxicity at 10 µM: -33.4%

Cc1ccc(OC2(C(=O)O)CCN(C(=O)c3ccoc3C)CC2)cn1
cytotoxicity at 10 µM: -1.56%

CN(C)CC(=O)NC1CC(C)(C)Cc2nc(C(C)(C)C)ncc21 (stereo not given)
cytotoxicity at 10 µM: -13.4%

CCCn1cc(C(=O)NC(C)c2c(C)nn(CC)c2C)c(C)n1 (stereo not given)
cytotoxicity at 10 µM: 5.31%

COc1nc2c(cc1C(=O)NCc1nc(CSC)no1)CCC2
cytotoxicity at 10 µM: -11.7%

Cc1c(C(=O)N2CCN(C)[C@@H]3CS(=O)(=O)C[C@@H]32)[nH]c2ccc(F)cc12
cytotoxicity at 10 µM: -9.2%
